# Screens as filed in PubChem BioAssay.
# MEKK2wt PB1 HTS: raises or lowers MEK5 binding to wildtype human MEKK2 PB1 domain. Q9Y2U5. bead flow cytometry, Alexa488-MEK5 binding to MEKK2 WT; actives lie on both sides. binding response (% of control), % at 10 µM. hit rate 1.1% among 290,000; in the data active means binding response below about 67% or above about 130%; inconclusive means no clear call, values can overlap the other calls; inactive means in between
# MEKK3 PB1 HTS: raises or lowers MEK5 binding to the human MEKK3 PB1 domain | Q99759 | bead-based flow cytometry, Alexa488-MEK5 binding to MEKK3; actives lie on both sides; 0 = blocked by unlabeled MEK5, 100 = vehicle | binding response (% of control), % at 10 µM | hit rate 1.4% among 290,000;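 active means binding response more than 3 SD above or below the average of its plate-row segment, actives on both sides; inconclusive means wells at one plate position flagged as instrument error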;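 further: Alexa488 bead fluorescence after subtracting the streptavidin-only scavenger bead signal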
# Pemphigus Ab inh: human desmoglein-3 autoantibody binding inhibition. DSG3-coupled beads, scFv-anti-DSG3-GFP binding, flow cytometry; stronger effect = lower value. P32926. hit rate 0.48% among 310,000. binding (percent of control), % at 10 µM;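 active means binding more than 3 SD below its plate's average and above zero; inconclusive means below that plate limit but binding exactly zero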;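 further: hits lower antibody fragment binding to DSG3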
# Target sequence (P32926 whole entry, looked up, the tested form may be a part): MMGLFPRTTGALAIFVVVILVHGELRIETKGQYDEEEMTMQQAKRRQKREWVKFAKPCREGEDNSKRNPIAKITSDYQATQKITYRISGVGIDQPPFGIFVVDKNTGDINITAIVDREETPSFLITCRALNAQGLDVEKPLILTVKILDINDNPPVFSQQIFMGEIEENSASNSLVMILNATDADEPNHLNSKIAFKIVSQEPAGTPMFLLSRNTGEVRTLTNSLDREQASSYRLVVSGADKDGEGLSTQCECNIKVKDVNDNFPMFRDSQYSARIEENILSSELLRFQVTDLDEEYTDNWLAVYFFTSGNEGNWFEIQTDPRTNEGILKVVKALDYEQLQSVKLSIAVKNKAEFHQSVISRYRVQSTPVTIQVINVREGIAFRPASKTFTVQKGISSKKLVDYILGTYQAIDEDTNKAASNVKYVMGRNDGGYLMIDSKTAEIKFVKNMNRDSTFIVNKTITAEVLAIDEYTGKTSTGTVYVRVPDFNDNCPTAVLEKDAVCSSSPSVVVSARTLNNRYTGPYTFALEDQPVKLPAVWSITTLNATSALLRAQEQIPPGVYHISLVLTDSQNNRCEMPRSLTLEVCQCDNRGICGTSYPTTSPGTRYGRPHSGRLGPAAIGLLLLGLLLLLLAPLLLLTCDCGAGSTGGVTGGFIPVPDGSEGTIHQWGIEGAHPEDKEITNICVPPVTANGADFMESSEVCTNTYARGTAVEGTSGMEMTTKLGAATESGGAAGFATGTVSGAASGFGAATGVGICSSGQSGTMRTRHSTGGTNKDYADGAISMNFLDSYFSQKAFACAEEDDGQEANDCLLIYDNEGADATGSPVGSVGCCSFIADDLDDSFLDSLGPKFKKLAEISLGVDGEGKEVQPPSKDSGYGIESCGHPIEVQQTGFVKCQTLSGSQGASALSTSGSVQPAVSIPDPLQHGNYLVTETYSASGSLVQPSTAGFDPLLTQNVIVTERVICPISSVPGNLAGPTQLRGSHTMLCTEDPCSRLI
# MEKK2mut PB1 HTS: signal of MEK5 binding to mutant human MEKK2 PB1 domain | AID 1530 | percent response, % at 10 µM | bead flow cytometry, Alexa488-MEK5 binding to MEKK2 mutant | hit rate 0.35% among 290,000; in the data active means percent response above about 24%, passing the limit was not always enough
# UBC13 inh: blocks human UBC13 polyubiquitin chain formation; hit rate 0.47% among 330,000; TR-FRET; inhibition, % at 20 µM; in the data active means inhibition above about 45%, passing the limit was not always enough; inconclusive means no clear call, values can overlap the other calls
# Apaf1 inhib: human Apaf-1 inhibition | O14727 | reconstituted apoptosome caspase-3 activity, DEVD-Rh110 fluorescence | inhibition, % at 20 µM | hit rate 0.71% among 330,000; active means inhibition of at least 40% at 20 µM;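 further: plate controls were DMSO wells for no effect and DEVD-CHO caspase inhibitor wells for full effect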
#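 Assay system: Apoptosome proteins | Medium: pH 7.5 Hepes buffer with CHAPS, BSA, DTT | Also added: Cytochrome c and DEVD-Rh110 substrate | Times: 30 min plus 50 min, RT | Detection: Rhodamine 110 fluorescence at Ex 480/Em 540 nm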
# MEKK2wt confirm: raises or lowers MEK5 binding to wildtype human MEKK2, retest | shares compounds with MEKK3 PB1 HTS | bead flow cytometry, Alexa488-MEK5 binding to MEKK2 WT; actives lie on both sides | binding response (% of control), % at 10 µM | hit rate 2.4% among 5,900 | AID 1892; in the data active means binding response below about 16% or above about 210%; inactive means in between
# MEKK2mut confirm: signal of MEK5 binding to mutant human MEKK2, retest. shares compounds with MEKK3 PB1 HTS. bead flow cytometry, Alexa488-MEK5 binding to MEKK2 mutant. percent response, % at 10 µM. hit rate 2% among 5,900. AID 1893; in the data active means percent response mostly above about 71%, no sharp cut-off; inactive means mostly below about 38%;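 further: higher means compound restores mutant binding toward wildtype level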
# MEKK3-MEK5 inh: MEKK3-MEK5 PB1 inhibition, single concentration confirmation; shares compounds with MEKK3 PB1 HTS; hit rate 1.8% among 5,900; bead flow cytometry, Alexa488-MEK5 binding to MEKK3; stronger effect = lower value; binding response (% of control), % at 10 µM; AID 1894;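 active means binding response below 72% of control, or above a set upper limit, though filed actives all read lower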;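 further: 100% = DMSO only wells and 0% = binding blocked by excess unlabeled MEK5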
# Active calls of the source: *; ? = inconclusive; · = no result shown; ! = not confirmed by another sample; [ ] = dose if it differs, or a comment. This is a sample that favours compounds with a hit; in the whole collection about 3.2% have one here.
SMILES,MEKK2wt PB1 HTS,MEKK3 PB1 HTS,Pemphigus Ab inh,MEKK2mut PB1 HTS,UBC13 inh,Apaf1 inhib,MEKK2wt confirm,MEKK2mut confirm,MEKK3-MEK5 inh
COc1cc(-n2c(=O)c3ccccc3n(Cc3ccccc3)c2=O)cc(OC)c1OC,127,134*,·,8,0,6,101,-3,101
CN(C)S(=O)(=O)c1cc(NC(=O)C2=COCCO2)ccc1Cl,·,·,·,·,-4,2,·,·,·
CC1=C(C(=O)OC2CCCC2)C(c2coc3ccccc3c2=O)C2=C(CCCC2=O)N1 (stereo unspecified),117,133*,100,0,0,1,113,-3,87
COc1ccc(CNC(=O)[C@@H](NC(=O)C2CCN(S(=O)(=O)c3ccc(C)cc3)CC2)C(C)C)cc1OC,99,99,98,-5,-3,5,·,·,·
COc1ccc(C(=O)NCc2ccc3c(c2)OCO3)cc1,96,102,100,-1,-4,-10,·,·,·
COc1ccc2nc(NC(=O)CN(C)S(=O)(=O)c3cccs3)sc2c1,-7.0*[inhibitor],1.0*[inhibitor],104,-22,-6,6,103,11,103
O=C(CSc1nc2nc(-c3cccs3)cc(C(F)(F)F)c2c(=O)[nH]1)Nc1c(F)c(F)c(F)c(F)c1F,107,105,108,5,-12,0,·,·,·
CSCCC(NC(N)=O)C(=O)Nc1cccc(S(=O)(=O)N2CCOCC2)c1 (stereo unspecified),83,72*[inhibitor],96,-9,-8,-3,98,0,102
O=C1NC[C@H](c2ccccc2)N(CCc2cccc(F)c2)C1=O,94,79*[inhibitor],101,-10,7,-2,100,-6,99
Cc1cccc(NC(=O)CCc2nnc3ccc(NCc4ccco4)nn23)n1,98,100,98,0,2,-9,·,·,·
Clc1ccc(-c2cn3cc(Br)ccc3n2)cc1Cl,109,150*,·,0,29,9,93,-2,100
COC(=O)c1c(NC(=O)CN2CCN(C(=O)c3ccco3)CC2)c2c(C)cccc2n1C,120,122*,·,18,-2,-18,95,-3,101
CCCCN(CCCC)c1nn[nH]n1,·,·,113,·,·,·,·,·,·
Cc1ccccc1C(=O)Nc1cc(C(F)(F)F)ccc1-n1cncn1,·,·,101,·,4,4,·,·,·
c1ccc2[nH]c(-c3ccncc3)nc2c1,46*![inhibitor],42*![inhibitor],99,-13,9,1,106,12,108
O=C(NCc1ccc(F)cc1)c1cccc(S(=O)(=O)N2CCOCC2)c1,·,·,108,·,-4,1,·,·,·
NNC(=O)c1oc2ccccc2c1-n1cccc1,121,143*,·,4,18,-13,94,-6,95
O=C(c1cc(COc2c(F)cccc2F)on1)N1C[C@H]2CC[C@H]1C2,68,49*[inhibitor],113,-24,-3,13,18,-26,39*
O=C(Cn1nc(C(=O)O)c2ccccc2c1=O)Nc1cccc(S(=O)(=O)N2CCCCCC2)c1,·,·,·,·,11,11,·,·,·
CC(CC(=O)Nc1cccc(S(=O)(=O)N2CCCCC2)c1)c1ccccc1 (stereo unspecified),·,·,94,·,5,18,·,·,·
CN1CCN(C(=O)N2c3ccccc3C=Cc3ccccc32)CC1,0.0*[inhibitor],0.0*[inhibitor],87,-26,4,-4,107,4,103
CC(=O)O[C@]1(C(C)=O)CCC2C3C=C(C)C4=CC(=O)CC[C@]4(C)C3CC[C@@]21C (stereo partly specified),99,95,105,1,-4,20,·,·,·
O=[N+]([O-])c1ccccc1C(O)Cc1ccccn1 (stereo unspecified),·,·,95,·,·,·,·,·,·
CC1(c2ccc3c(c2)OCCO3)NC(=O)N(CC(=O)Nc2ccccc2SCC#N)C1=O (stereo unspecified),·,·,97,·,4,-1,·,·,·
COC(=O)C1CCN(CCCOc2ccc(CN3CCN(c4ccc([N+](=O)[O-])cc4)CC3)cc2)CC1,141*,106,118,30,1,7,110,4,98
SMILES,MEKK2wt PB1 HTS,MEKK3 PB1 HTS,Pemphigus Ab inh,MEKK2mut PB1 HTS,UBC13 inh,Apaf1 inhib,MEKK2wt confirm,MEKK2mut confirm,MEKK3-MEK5 inh
COc1ccc(C(=O)CC(c2ccccc2)S(=O)(=O)c2ccc(C)cc2)cc1 (stereo unspecified),100,97,·,-2,-17,12,·,·,·
O=C(Nc1ccccc1)C(c1ccccc1)C1CCCC1 (stereo unspecified),104,148*,87,0,·,·,107,10,105
CN1CCN(c2ccc(C(F)(F)F)cc2NC(=O)Nc2ccccc2)CC1,150*,109,100,18,22,10,159,39,110
COc1cc2c(cc1OC)CN(C(=O)c1ccco1)CC2,125,143*,103,2,4,6,97,-5,101
CCOc1ccc(NS(=O)(=O)c2ccc(C(=O)N3CCN(C(C)=O)CC3)cc2)cc1,101,98,·,5,4,14,·,·,·
Cc1ccc(NC(=O)COC(=O)CN2C(=O)NC3(CCCC3)C2=O)cc1Cl,·,·,105,·,-8,1,·,·,·
Cc1cc(OC(=O)c2ccccc2F)c([N+](=O)[O-])c(=O)[nH]1,97,94,104,-2,-7,4,·,·,·
O=C(O)CC(C(=O)Nc1ccc(Cl)cc1)N1CCCCCC1 (stereo unspecified),110,105,110,10,5,-4,·,·,·
Nc1ccc2nc(Cc3ccccc3)[nH]c2c1,47*[inhibitor],41*[inhibitor],92,-12,-2,-2,105,8,104
O=c1c2cc(Cl)ccc2oc2nc3n(c(=O)c12)CCCS3,81,74*[inhibitor],122,-9,-9,2,102,4,102
COc1cc(C)ccc1OCCCOc1c(Cl)cccc1Cl,106,133*,98,0,-10,15,102,-2,102
CC(C)CC(NC(=O)C(COC(C)(C)C)NC(=O)C(Cc1ccc(O)cc1)NC(=O)C(CO)NC(=O)C(Cc1c[nH]c2ccccc12)NC(=O)C(Cc1cnc[nH]1)NC(=O)C1CCC(=O)N1)C(=O)N[C@@H](CCCN=C(N)N)C(=O)N1CCCC1C(=O)NNC(N)=O (stereo partly specified),120,117,·,7,·,·,·,·,·
CC(=O)Nc1ccc(CCCCc2ccc(NC(C)=O)cc2)cc1,·,·,93,·,·,·,·,·,·
CCCCN(C(=O)Nc1ccc(OCC)cc1)C1CCN(C(C)=O)CC1,-1.0*[inhibitor],93,104,-3,-10,4,101,3,98
